Published values pooled from the literature.
Compare with care: the assays were run in different laboratories.
Target: Serine/threonine-protein kinase pim-2 (PIM2, Homo sapiens, UniProt Q9P1W9)

| Compound | observed | technique | tested at | remaining binding [%] |
| --- | --- | --- | --- | --- |
| C[C@@H](c1ccc(-n2cnc3c(N)ncnc32)cc1)N1CCc2nn(C)c(Cc3ccccc3)c2C1=O | binding | competition with immobilised ligand | 0.1 µM | 100 |
| COCCOc1nc(-c2ccc(Cl)nc2)nc2c1CN(C(=O)c1ncn3ccccc13)CC2 | cell-free assay | competition with immobilised ligand | 0.1 µM | 98 |
| COc1ncc2cc3ccccc3nc2c1C#N | cell-free assay | competition with immobilised ligand | 5 µM | 88 |
| Cc1cnc(Nc2ccc(C(=O)N3CCC(N4CCCC4)CC3)cc2)nc1-c1cc2ccccc2s1 | binding | competition with immobilised ligand | 1 µM | 100 |
| O=C(NCC1CCOCC1)c1n[nH]cc1NC(=O)c1c(F)cccc1F | binding | competition with immobilised ligand | 1 µM | 91 |
| C[C@@H]1CCN(c2nccc(-c3cnn4ncccc34)n2)C1 | binding | – | 1 µM | 78 |
| CO[C@@H](C)c1c(Nc2ccc([C@@H](N(C)C(=O)C3CCS(=O)(=O)CC3)C(F)(F)F)cc2)cnc2cc(Cl)nn12 | cell-free assay | competition with immobilised ligand | 1 µM | 95 |
| CCN1CCN(Cc2ccc(C(=O)Nc3ccc(C)c(Oc4ccc5c(c4)CC(=O)N5)c3)cc2C(F)(F)F)CC1 | binding | competition with immobilised ligand | 1 µM | 97 |
| c1ccc(N2CCN(Cc3nc4ccccc4[nH]3)CC2)nc1 | binding | competition with immobilised ligand | 1 µM | 85 |
| O=C(NCCCN1CCOCC1)c1ccc(Nc2nccc(-c3cc4ccccc4s3)n2)cc1 | binding | competition with immobilised ligand | 1 µM | 100 |
| Nc1ncc2c(n1)-c1c([nH]c3ccc(C#CC4CC4)cc13)CCCC2 | binding | competition with immobilised ligand | 1 µM | 95 |
| N[C@@H]1CCN(c2nccc(-c3cnn4ncccc34)n2)C1 | binding | – | 1 µM | 100 |
| C[C@@H]1CN(c2ccc3ncc(-c4ccc5[nH]nc(C6CC6)c5c4)n3n2)C[C@H](C)O1 | binding | competition with immobilised ligand | 0.5 µM | 3.5 |
| CN(C)c1ncnc(-c2ccc3nc(Nc4cc(CN5CCN(C(=O)CC(F)(F)F)CC5)ccn4)[nH]c3c2)c1Cl | cell-free assay | competition with immobilised ligand | 1 µM | 100 |
| c1cnn2ncc(-c3ccnc(N4CCC45COC5)n3)c2c1 | binding | – | 1 µM | 64 |
| COc1cnc(Nc2cccc(S(N)(=O)=O)c2)nc1N1CCN(c2ccccc2)CC1 | binding | competition with immobilised ligand | 1 µM | 100 |
| CCC(=O)N[C@@H]1CC[C@H](C(=O)N(C)c2ccc(-c3nc4ccccc4o3)cc2)C1 | cell-free assay | competition with immobilised ligand | 1 µM | 100 |
| CN(CCCC(F)(F)F)c1nccc(-c2cnn3ncccc23)n1 | binding | – | 1 µM | 100 |
| O=C(c1ccc(Nc2ncc(Cl)c(-c3cc4ccccc4s3)n2)cc1)N1CCC(N2CCCC2)CC1 | binding | competition with immobilised ligand | 1 µM | 100 |
| CN(C(=O)c1ccccc1)c1cc(N(C)c2ccc3c(c2)CCc2ccc(C(=O)NCCN4CCOCC4)cc2C3=O)ccc1F | cell-free assay | competition with immobilised ligand | 1 µM | 72 |
| CN(C)c1ncc(F)c(-c2cnn3ncccc23)n1 | binding | – | 1 µM | 95 |
| COc1cnc(Nc2cccc(S(N)(=O)=O)c2)nc1N1CCN(c2ccccc2)C(=O)C1 | binding | competition with immobilised ligand | 1 µM | 100 |
| CN(C)CC#Cc1ccc(OCCCc2sc(N3CCc4cccc(C(=O)Nc5nc6ccccc6s5)c4C3)nc2C(=O)O)c(F)c1 | cell-free assay | competition with immobilised ligand | 1 µM | 100 |
| F[C@@H]1CCN(c2nccc(-c3cnn4ncccc34)n2)C1 | binding | – | 1 µM | 100 |
